Source: publication PMC7113734 (Antiviral Research, 2016)
Where “and” joins values, the source holds several entries; their conditions need not be identical. Identical values can stand only once. Entries after “also recorded” stand apart in the source; their conditions may differ.

Experiments:
[1] = test system: respiratory syncytial virus; assay: DMID antiviral screening, RSV; format: cell-based
[2] = test system: Venezuelan equine encephalitis virus; format: cell-based
rift valley fever virus = assay: microbe, parasite or virus in culture; format: cell-based
SARS corona virus = assay: organism not typed; format: cell-based
tacaribe virus = assay: microbe, parasite or virus in culture; format: cell-based; details: Mammarenavirus tacaribeense
HIVIIIB = assay: Virucidal assay; format: cell-based, HIV-1; details: virions treated 20 min, washed, CEM-SS cells
Outline: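 Test compound incubated with undiluted HIV-1 IIIB for 20 min at 37 °C. Virus pelleted at 13,800 rpm, 4 °C, 90 min, then washed five times with culture medium. Pellet resuspended in RPMI to the predetermined titer of untreated virus and used to infect CEM-SS cells for 6 days at 37 °C/5% CO2. Infectivity read by XTT cell viability.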

[3] = Maximum tolerated dose, single oral administration; format: in vivo, Sprague-Dawley rats; details: single oral 750, 1000, 1500, 2000 mg/kg; rats
Outline: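 Single oral gavage in Sprague-Dawley rats, 8 per group (4 female, 4 male). Doses of 750, 1000, 1500 or 2000 mg/kg given in 5% DMSO/70% PEG400 in water, or 2000 mg/kg in 2% CMC-Na in water. Dose volume 10 mL/kg, or 20 mL/kg at 2000 mg/kg. Four-day observation after dosing: cageside and clinical signs, body weight, food consumption.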

[4] = Fourteen-day repeat dose toxicity study; format: in vivo, Sprague-Dawley rats; details: rats
Outline: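 Thirty-two Sprague-Dawley rats in four groups of 8, alongside a control article. Daily oral gavage for 14 days at 500, 1000 or 2000 mg/kg, given as suspension in 2% CMC-Na in water. Per group, 4 main animals necropsied Day 15 and 4 recovery animals Day 29. Blood for clinical pathology taken before sacrifice. Endpoints: clinical observations, body weight, food consumption, clinical chemistry, hematology, coagulation, urinalysis, organ weights, gross and microscopic pathology.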

NC(=O)CCNC(=O)c1ccccc1S [MDH-1-38, N-(3-amino-3-oxopropyl)-2-mercaptobenzamide]
antiviral activity [1]: failed to show any activity
antiviral activity [2]: failed to show any activity
EC50 (rift valley fever virus): ~20 µM
EC50 (SARS corona virus): ~20 µM
EC50 (tacaribe virus): ~20 µM

CCCC(=O)OCSc1ccccc1C(=O)NCCC(N)=O [NS1040, ((2-((3-amino-3-oxopropyl)carbamoyl)phenyl)thio)methyl butyrate]
concentration reducing infectivity of HIV virions (virucidal) (HIVIIIB): 50 µM and > 50 µM
toxicity in MTD study [3]: did not exhibit any toxicity at any dose
urine observation in repeat dose study ([4]; at the higher doses): cloudy urine samples were noted for some of the rats
toxicity in repeat dose study ([4]; oral 500, 1000, 2000 mg/kg for 14 consecutive days): no toxicity observed; also recorded: non-toxic
